Data published in ChEMBL document CHEMBL1149279, “2,4,6-trisubstituted pyrimidines as a new class of selective adenosine A1 receptor antagonists” (J Med Chem, 2004).

Key:
[1] = molecular target: T1, Adenosine receptor A2a (Homo sapiens, UniProt P29274); test: Displacement of [3H]ZM-241385 from human adenosine A2A receptor expressed in HEK293 cells; format: cell-based
[2] = molecular target: Adenosine receptors; A1 & A3 (Homo sapiens) (UniProt P30542+P0DMS8); test: Selectivity for human adenosine A1 receptor over human adenosine A3 receptor; format: protein assay
[3] = molecular target: T2, Adenosine receptor A3 (Homo sapiens, UniProt P0DMS8); test: Displacement of [125I]AB-MECA from human adenosine A3 receptor expressed in HEK293 cells; format: cell-based
T2 sequence (P0DMS8 whole entry): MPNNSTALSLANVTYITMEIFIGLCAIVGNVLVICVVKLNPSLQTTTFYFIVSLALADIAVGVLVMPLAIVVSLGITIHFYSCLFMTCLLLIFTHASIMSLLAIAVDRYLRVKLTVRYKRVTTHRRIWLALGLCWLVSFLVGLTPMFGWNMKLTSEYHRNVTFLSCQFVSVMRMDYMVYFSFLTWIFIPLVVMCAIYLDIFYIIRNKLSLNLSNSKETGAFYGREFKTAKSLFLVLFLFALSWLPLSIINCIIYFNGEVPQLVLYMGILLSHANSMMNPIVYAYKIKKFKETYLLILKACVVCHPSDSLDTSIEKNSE

[4] = molecular target: T3, Adenosine receptor A1 (Homo sapiens, UniProt P30542); test: Displacement of [3H]DPCPX from human adenosine A1 receptor expressed in CHO cells; format: cell-based
T3 sequence (P30542 whole entry): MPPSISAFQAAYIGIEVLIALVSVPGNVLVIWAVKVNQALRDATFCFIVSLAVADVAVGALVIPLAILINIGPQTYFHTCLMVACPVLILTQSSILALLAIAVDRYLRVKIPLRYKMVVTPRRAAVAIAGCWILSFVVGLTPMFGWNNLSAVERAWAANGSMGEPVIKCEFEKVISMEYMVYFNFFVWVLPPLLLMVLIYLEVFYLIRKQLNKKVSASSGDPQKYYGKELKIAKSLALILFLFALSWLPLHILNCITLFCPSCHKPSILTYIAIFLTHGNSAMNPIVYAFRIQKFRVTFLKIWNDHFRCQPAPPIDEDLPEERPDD

[5] = molecular target: T1, Adenosine receptor A2a; test: Displacement of [3H]ZM241385 from human adenosine A2A receptor expressed in HEK293 cells at 1 uM; format: cell-based
[6] = molecular target: T4, Adenosine receptor A3 (Homo sapiens) (UniProt P0DMS8); test: Displacement of [125I]AB-MECA from human adenosine A3 receptor expressed in HEK293 cells at 1 uM; format: cell-based
T4 sequence (whole entry): T2 sequence (P0DMS8 whole entry)

[7] = molecular target: T5, Adenosine receptor A1 (Homo sapiens) (UniProt P30542); test: Antagonist activity at human adenosine A1 receptor expressed in CHO cells assessed as effect on forskolin-stimulated cAMP production at 1 uM; format: functional, cell-based; design: scale not given: the % may be the effect or the level left; conditions: filed as antagonist
T5 sequence (whole entry): T3 sequence (P30542 whole entry)
Outline: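 Human A1-expressing CHO cells, 2 × 10^5/well, grown overnight; in HEPES/DMEM (pH 7.4) with adenosine deaminase 0.8 IU/mL, rolipram 50 μM and cilostamide 50 μM, 30 min at 37 °C. Then CPA 1 μM, test compound 1 μM, 10 min; forskolin 10 μM added for 15 min. Stopped with ice-cold 0.1 M HCl. cAMP measured by [3H]cAMP/PKA competition; normalized to CPA (0%) and forskolin (100%). Three independent experiments in duplicate.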

[8] = molecular target: T5, Adenosine receptor A1 (Homo sapiens); test: Antagonist activity at human adenosine A1 receptor expressed in CHO cells assessed as reversal of CPA-induced effect on forskolin-stimulated cAMP production at 10 uM; format: functional, cell-based; conditions: filed as antagonist
[9] = molecular target: T6, Adenosine receptor A2b (Homo sapiens) (UniProt P29275); test: Displacement of [3H]MRS1754 from human adenosine A2B receptor expressed in CHO cells at 1 uM; format: cell-based
T6 sequence (whole entry): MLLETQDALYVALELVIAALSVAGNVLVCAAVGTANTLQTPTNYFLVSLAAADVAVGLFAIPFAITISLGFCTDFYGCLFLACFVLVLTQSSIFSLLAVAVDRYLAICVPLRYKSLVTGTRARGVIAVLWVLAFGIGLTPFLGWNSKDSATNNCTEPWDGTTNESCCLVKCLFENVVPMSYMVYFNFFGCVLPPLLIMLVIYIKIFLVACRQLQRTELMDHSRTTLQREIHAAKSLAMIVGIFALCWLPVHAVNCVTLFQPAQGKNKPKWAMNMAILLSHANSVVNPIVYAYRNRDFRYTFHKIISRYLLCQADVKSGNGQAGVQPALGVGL
Outline: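 CHO cells stably transfected with human A2B supply the membranes (20 μg protein). [3H]MRS1754 at 1.2 nM final, 1 h at 25 °C in 50 mM Tris/HCl, 10 mM MgCl2, 1 mM EDTA, 0.01 w/v % CHAPS. Nonspecific binding with 1 mM NECA. Filtration and scintillation counting; % displacement at 1 μM, n = 2.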

[10] = molecular target: T5, Adenosine receptor A1 (Homo sapiens); test: Displacement of [3H]DPCPX from human adenosine A1 receptor expressed in CHO cells at 1 uM; format: cell-based

T1 sequence (P29274 whole entry): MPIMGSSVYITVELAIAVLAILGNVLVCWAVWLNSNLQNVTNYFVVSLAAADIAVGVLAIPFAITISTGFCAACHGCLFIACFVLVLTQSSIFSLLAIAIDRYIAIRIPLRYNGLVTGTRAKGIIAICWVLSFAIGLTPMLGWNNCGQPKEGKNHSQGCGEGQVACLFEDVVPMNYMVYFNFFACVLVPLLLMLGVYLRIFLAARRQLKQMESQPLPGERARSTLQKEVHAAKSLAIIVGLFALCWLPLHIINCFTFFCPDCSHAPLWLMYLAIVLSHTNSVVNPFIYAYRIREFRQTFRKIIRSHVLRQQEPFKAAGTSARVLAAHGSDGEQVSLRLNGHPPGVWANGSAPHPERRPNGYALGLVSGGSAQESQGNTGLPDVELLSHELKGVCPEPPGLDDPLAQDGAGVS

Structure (SMILES) | Ki [1] | Ki [3] | Ki [4] | Activity [5] [%] | Activity [6] [%] | other results
CCC(=O)Nc1cc(-c2ccccc2)nc(-c2ccccc2)n1 | 81.9 nM (antagonist) | 22.4 nM (antagonist) |  |  |  | Selectivity ratio [2]: 2
O=C(Nc1nc(-c2ccccc2)cc(-c2ccccc2)n1)C1CCCCC1 |  |  | 119 nM (antagonist) | 31 | 9 | 
CC(C)C(=O)Nc1cc(-c2ccccc2)nc(-c2ccccc2)n1 | 376 nM (antagonist) | 267 nM (antagonist) |  |  |  | Selectivity ratio [2]: 24
CCC(CC)C(=O)Nc1nc(-c2ccccc2)cc(-c2ccccc2)n1 |  |  | 27.1 nM (antagonist) | 11 | 27 | 
CCC(C)C(=O)Nc1cc(-c2ccccc2)nc(-c2ccccc2)n1 (centres undefined) | 899 nM (antagonist) | 147 nM (antagonist) |  |  |  | Activity [7]: 60%; Activity [8]: Antagonist; Activity [9]: 44%
CCCCCC(=O)Nc1cc(-c2ccccc2)nc(-c2ccccc2)n1 |  | 392 nM (antagonist) | 109 nM (antagonist) | 48 |  | 
CC(C)(C)CC(=O)Nc1cc(-c2ccccc2)nc(-c2ccccc2)n1 |  |  |  | 32 | 39 | Activity [9]: 4%
CC(C)(C)C(=O)Nc1cc(-c2ccccc2)nc(-c2ccccc2)n1 |  |  |  | 18 | 49 | 
CCCCC(=O)Nc1nc(-c2ccccc2)cc(-c2ccccc2)n1 |  |  | 27.6 nM (antagonist) | 0 | 23 | 
CC(C)CC(=O)Nc1cc(-c2ccccc2)nc(-c2ccccc2)n1 | 157 nM (antagonist) | 447 nM (antagonist) |  |  |  | 
CCCC(=O)Nc1nc(-c2ccccc2)cc(-c2ccccc2)n1 |  |  | 3.7 nM (antagonist) | 7 | 38 | Activity ([9]; filed as antagonist): 54%
CCC(CC)C(=O)Nc1cc(-c2ccccc2)nc(-c2ccccc2)n1 | 381 nM (antagonist) |  |  |  | 57 | Activity ([9]; filed as antagonist): 72%
O=C(Nc1cc(-c2ccccc2)nc(-c2ccccc2)n1)C1CCCC1 | 196 nM (antagonist) | 170 nM (antagonist) |  |  |  | Activity [7]: 60%; Activity [8]: Antagonist; Activity ([9]; filed as antagonist): 52%
O=C(Nc1cc(-c2ccccc2)nc(-c2ccccc2)n1)C1CCC1 | 179 nM (antagonist) | 178 nM (antagonist) |  |  |  | Activity ([9]; filed as antagonist): 74%
O=C(Nc1nc(-c2ccccc2)cc(-c2ccccc2)n1)C1CCCC1 |  |  | 11.4 nM (antagonist) | 11 | 39 | Activity [9]: 42%
O=C(Nc1nc(-c2ccccc2)cc(-c2ccccc2)n1)C1CCC1 |  |  | 107 nM (antagonist) | 33 | 18 | 
O=C(Nc1cc(-c2ccccc2)nc(-c2ccccc2)n1)C1CCCCC1 | 208 nM (antagonist) |  |  |  | 32 | 
O=C(Nc1cc(-c2ccccc2)nc(-c2ccccc2)n1)C1CC1 | 189 nM (antagonist) | 25 nM (antagonist) | 7.58 nM (antagonist) |  |  | 
CCCC(=O)Nc1cc(-c2ccccc2)nc(-c2ccccc2)n1 | 124 nM (antagonist) | 167 nM (antagonist) |  |  |  | 
CC(C)CC(=O)Nc1nc(-c2ccccc2)cc(-c2ccccc2)n1 |  |  | 25.1 nM (antagonist) | 42 | 23 | 
O=C(Nc1cc(-c2ccccc2)nc(-c2ccccc2)n1)c1ccccc1 |  | 1300 nM (antagonist) |  | 17 |  | Selectivity ratio [2]: 2
CCCCCC(=O)Nc1nc(-c2ccccc2)cc(-c2ccccc2)n1 |  |  |  | 0 | 24 | Activity [10]: 28%
CC(C)(C)C(=O)Nc1nc(-c2ccccc2)cc(-c2ccccc2)n1 |  |  | 224 nM (antagonist) | 0 | 4 | 
CC(=O)Nc1cc(-c2ccccc2)nc(-c2ccccc2)n1 | 489 nM (antagonist) | 6.88 nM (antagonist) |  |  |  | 
O=C(Nc1nc(-c2ccccc2)cc(-c2ccccc2)n1)C1CC1 | 228 nM (antagonist) | 676 nM (antagonist) | 24.9 nM (antagonist) |  |  | 

Further lines, with some results ahead:

Ki [1] | Ki [3] | Ki [4] | Activity [5] [%] | Activity [6] [%] | Structure (SMILES) | other results
 |  |  | 0 | 30 | O=C(Nc1nc(-c2ccccc2)cc(-c2ccccc2)n1)c1ccc(Cl)c(Cl)c1 | Activity [10]: 0%
 | 3280 nM (antagonist) |  | 0 |  | O=C(Nc1nc(-c2ccccc2)cc(-c2ccccc2)n1)c1ccc(Cl)cc1 | Activity [10]: 0%
 | 237 nM (antagonist) |  | 31 |  | CC(=O)Nc1nc(-c2ccccc2)cc(-c2ccccc2)n1 | 
 | 1170 nM (antagonist) |  | 0 |  | COc1ccc(C(=O)Nc2cc(-c3ccccc3)nc(-c3ccccc3)n2)cc1 | Activity [10]: 30%
 |  |  | 45 | 41 | COc1ccc(C(=O)Nc2nc(-c3ccccc3)cc(-c3ccccc3)n2)cc1 | Activity [10]: 31%
 |  | 8.87 nM (antagonist) | 44 | 45 | CC(C)C(=O)Nc1nc(-c2ccccc2)cc(-c2ccccc2)n1 | Activity ([9]; filed as antagonist): 79%
 |  |  | 0 | 13 | Cc1ccc(C(=O)Nc2nc(-c3ccccc3)cc(-c3ccccc3)n2)cc1 | Activity [10]: 37%
 |  |  | 0 | 33 | O=C(Nc1cc(-c2ccccc2)nc(-c2ccccc2)n1)c1ccc(Cl)cc1 | Activity [10]: 35%
 |  | 368 nM (antagonist) | 22 | 41 | O=C(Nc1nc(-c2ccccc2)cc(-c2ccccc2)n1)c1cccc(Cl)c1 | 
 |  | 309 nM (antagonist) | 5 | 38 | O=C(Nc1nc(-c2ccccc2)cc(-c2ccccc2)n1)c1ccccc1 | 
893 nM (antagonist) | 547 nM (antagonist) | 46.4 nM (antagonist) |  |  | CCC(=O)Nc1nc(-c2ccccc2)cc(-c2ccccc2)n1 | 
